Shown are actives, neighbours in structure and some others; about 4.1% of the full set was active somewhere.
KCNK9 block = inhibitors of human KCNK9 two-pore domain potassium channel; Q9NPC2; HEK293 KCNK9, FluxOR thallium flux fluorescence; active compounds read low; B-score at 10 µM; hit rate 1.2% among 310,000; AID 488922;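 active = ratio B-score over 3 SD below the library mean, with starting fluorescence within 5 SD of its mean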;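 also: negative B-score means less thallium flux so channel inhibition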
hERG protect = hERG (human) protection from proarrhythmic block. hit rate 0.51% among 310,000. CHO-hERG, FluxOR thallium flux, dofetilide IC70 present. activation (rescue from dofetilide block), less the hit threshold, % at 10 µM. Q12809;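 active = activation above the mean of controls blocked by dofetilide plus 5 SD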;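 also: thallium influx through hERG after potassium depolarization seen as dye fluorescence rise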
KCNK3 inh = human KCNK3 channel inhibition, primary screen. O14649. CHO-KCNK3 thallium flux, FluxOR fluorescence; active compounds read low. B-score at 10 µM. hit rate 0.84% among 340,000. AID 602410;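 active = B-score under library mean minus 4 SD, starting fluorescence ratio at most library mean plus 5 SD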;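 also: more negative B-score means stronger inhibition of thallium flux through KCNK3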
Cl transport mod = modulates chloride dependent transport by human KCC2; KCC2 cells, thallium flux FluoZin-2 fluorescence; Q9H2X9; hit rate 2.2% among 190,000; B-score of Tl+ flux slope (higher = more flux/activation; lower = inhibition) at 10 µM;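 active = thallium flux slope and its plate-corrected score both differing from the plate sample mean at a set confidence after two filtering rounds, in either direction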;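 also: slope of fluorescence scaled to starting intensity during 10 to 20 s after thallium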
KCNQ1 pot = potentiates or activates the human KCNQ1 potassium channel | P51787 | CHO-K1 KCNQ1, thallium flux FluxOR fluorescence; active compounds read high | B-score at 10 µM | hit rate 0.35% among 310,000 | AID 2648;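 active = fluorescence ratio B-score, a plate-corrected score, at least three library SD, with initial intensity B-score within 5 SD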
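System: Stable KCNQ1 CHO-K1 line | Incubation: 90 min dye loading and 20 min compound exposure, both at room temperature | Measure: Ratio B score | Medium: Assay buffer for compound exposure, DMSO matched across wells | Compound dosing: Single-concentration screen | Probe or stimulus: K+/Tl+ depolarizing stimulus | Measured by: Kinetic FluxOR fluorescence, 10 s baseline plus 110 s post-stimulus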
KCNQ1 inh = inhibitors of human KCNQ1 potassium channel | P51787 | CHO-K1 KCNQ1, FluxOR thallium flux fluorescence; active compounds read high | B-score at 10 µM | hit rate 1.3% among 310,000 | AID 2642;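 active = compounds whose thallium flux B-score, printed positive for inhibition, exceeds three library SD while starting fluorescence stays within three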;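 also: channel opened by potassium depolarization with thallium stimulus after 20 min compound exposure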
The depositor's hits bear a star; i = inactive; nt = no result shown.

SMILES | KCNK9 block | hERG protect | KCNK3 inh | Cl transport mod | KCNQ1 pot | KCNQ1 inh
S=c1[nH]c(-c2ccccc2)cn1/N=C/c1cccnc1 | i | -8 | i | 1.7 | i | i
CNc1ccccc1C(C)(C)c1cc(-c2cccc([N+](=O)[O-])c2)no1 | i | 1 | i | -1.8 | i | i
COc1ccc(S(=O)(=O)N2CCC(C(=O)NCCC(=O)NCc3ccccc3OC)CC2)cc1 | i | -8 | i | nt | i | i
Oc1ccc2ccccc2c1C=Nc1ccccc1-c1nc2ccccc2[nH]1 | i | -9 | i | 0.33 | i | 9*
CN(C)c1ccc(C=c2c3ccccc3n3c2c2ccccc2[n+]3C)cc1 | nt | nt | i | nt | nt | nt
O=C(Nc1ccccc1Cl)C(Cl)C(=O)c1ccccc1 (stereo not given) | nt | nt | i | 0.36 | nt | nt
Nc1nc(Nc2ccccc2)nc(NCc2ccccc2)c1[N+](=O)[O-] | i | -4 | i | -0.062 | i | i
Cc1ccc(NC(=O)CC(O)(C(F)(F)F)C(F)(F)F)c(Br)c1 | i | -11 | i | -0.089 | i | 6*
O=C(CSc1nc2ccccc2c(=O)n1-c1ccc(Cl)cc1)c1ccco1 | i | -9 | i | nt | i | i
CCc1ccc2c(Cl)c(C(=O)N/N=C/c3c[nH]c4ccccc34)sc2c1 | i | -9 | i | -0.25 | i | 6*
CCCCNC(=O)/C(C#N)=c1\s/c(=C\c2ccccc2OC(F)F)c(=O)n1CCCOC | i | -9 | i | -1.4 | i | 7*
COc1cccc(-c2nn(-c3ccccc3)cc2CN(C)C(C)c2ccon2)c1 (stereo not given) | i | -5 | i | -0.34 | i | 6*
O=C(Nc1ccccc1)Nc1ccc(O)c2ccccc12 | i | -23 | i | nt | i | 6*
C[C@@H]1CN(S(=O)C(C)(C)C)[C@@H](CCO)/C1=C\CCO (stereo not given in full) | nt | nt | i | nt | nt | nt
Cc1cccc(C)c1NC1=NC(=S)N(c2ccc(C(=O)O)cc2)C12CCCCC2 | i | -8 | i | 0.68 | i | i
Cc1ccc(N2C(=O)c3ccccc3NC2c2ccccc2O)cc1 (stereo not given) | i | -1 | i | nt | i | i
CCCCN(C)CC(O)Cn1cc(/C=C/C(=O)c2ccc(C)cc2)c2ccccc21 (stereo not given) | i | -25 | i | nt | i | i
Cc1ccc(C(NC(=O)NC(C)c2ccccc2)C(Cl)(Cl)Cl)cc1F (stereo not given) | i | -3 | i | 0.95 | i | 7*
CNC(=S)N/N=C1\C(=O)c2cccc3cccc1c23 | i | -8 | i | 43* | i | i
COC(=O)C1=C(C)NC(=O)/C1=C\c1cc(C)n(-c2cccc(C)c2)c1C | i | -17 | i | nt | i | 9*
Fc1ccc(NC(=S)NN=C2CCCCCC2)cc1 | i | -10 | i | 22* | i | i
COc1ccccc1NC(=O)CSc1nc2ccccc2cc1Cc1ccccc1 | -7.9* | -8 | i | 0.03 | i | i
COc1ccccc1N(Cc1ccccc1)S(=O)(=O)c1cccc(C(=O)Nc2ccc(C)cn2)c1 | i | -18 | i | nt | i | 6*
Cc1cn(C2CCCCC2)c(=O)[nH]c1=O | nt | nt | i | nt | nt | nt
CCOc1cc(C(=S)N2CCCC2)ccc1OC | i | -5 | i | nt | i | i
COc1ccc2cc(C(=O)N/N=C/c3sc4ccccc4c3O)ccc2c1 | i | -14 | i | i | i | 9*
Cc1ccc(NC(=O)c2ccccc2NS(=O)(=O)c2ccc(Cl)s2)cc1S(=O)(=O)N1CCOCC1 | i | -22 | i | -4.2* | i | 6*
Cc1ccccc1C(=O)N/N=C/c1cccc2ccccc12 | i | -10 | i | nt | i | i
CC(C)c1ccccc1NC(=O)CNCCOc1ccccc1F | i | -6 | i | nt | i | 6*
Clc1ccc(CSc2ccc(-c3ccccn3)nn2)cc1 | i | -11 | i | 0.19 | i | i

Screening data from PubChem.
